{"source": "paper PMC8513424", "about": "(Laryngoscope Investigative Otolaryngology, 2021)", "key": {"[1]": {"test_system": "AKT phosphorylation in primary human VS cells", "experiment": "AKT phosphorylation in primary VS cells", "format": "cell-based", "details": "Figure S2"}, "Ben‐Men‐1 xenograft": {"test_system": "Ben‐Men‐1 xenograft", "details": "cited from earlier work"}, "[2]": {"experiment": "Pilot 2 plasma AR‐42 concentration by LC‐MS/MS", "format": "in vivo, human", "details": "40 mg; for Concentration in plasma, Before surgery: mean of three trials", "summary_of_the_method": "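Dosing was 40 mg orally three times weekly for 3 weeks before surgery. Venous blood was drawn at induction of anesthesia and again at tumor removal (about 3-4 h after surgery start). Plasma was separated by cold centrifugation and kept frozen. Drug was quantified by LC-MS/MS against a standard curve, as the mean of three runs. Pre-operative and removal-time levels were compared by paired t-test (P ≤ .05).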"}, "[3]": {"test_system": "p‐AKT, p‐S6 and p‐ERK in VS and meningioma", "experiment": "Pilot 2 fluorescent Western blotting of resected tumors", "format": "in vivo, human", "summary_of_the_method": "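Patients took 40 mg of the test compound orally three times weekly for 3 weeks before resection. VS were split into peripheral capsule and center. Tumor lysates were run on fluorescent Western blots for p-AKT, total AKT, p-S6, total S6, p-ERK and total ERK. Phospho/total ratios were expressed as percent of an untreated banked VS or meningioma set as 100%.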"}, "human VS cells": {"test_system": "human VS cells", "details": "cited from earlier work"}, "[4]": {"test_system": "patients with NF2 or sporadic meningioma", "experiment": "Pilot 1 safety and tolerability", "format": "in vivo, human", "summary_of_the_method": "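Pilot 1 was a subset of a phase I, 3 + 3 dose-escalation study of the oral test compound in solid tumors. Dosing started at 30 mg three times weekly for 3 weeks, then 1 week off, per 28-day cycle. Adults (≥18 y, ECOG 0-1) had NF2-associated or sporadic VS/meningioma with ≥15% volumetric growth on pre-enrollment MRI. Toxicities were graded by CTCAE v4.0.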"}, "VS and meningioma cells": {"test_system": "VS and meningioma cells", "details": "cited from earlier work"}}, "note": "Read-outs that look alike come from different tables or passages of the source.", "data": [{"smiles": "CC(C)[C@H](C(=O)Nc1ccc(C(=O)NO)cc1)c1ccccc1", "note": "[AR‐42]", "values": [{"measurement": "AKT phosphorylation in primary human VS cells", "setting": "[1]", "value": "reduced AKT phosphorylation"}, {"measurement": "Meningioma tumor volumes", "setting": "Ben‐Men‐1 xenograft", "value": "markedly diminished meningioma tumor volumes"}, {"measurement": "Tumor return after treatment", "setting": "Ben‐Men‐1 xenograft; followed 6 months post‐treatment", "value": "tumors did not return"}, {"measurement": "Concentration in plasma, At tumor removal", "setting": "[2]; Patient # 2.1 (VS)", "value": 303.7, "unit": "nM"}, {"measurement": "Concentration in plasma, Before surgery", "setting": "[2]; Patient # 2.1 (VS)", "value": 362.3, "unit": "nM"}, {"measurement": "Concentration in plasma, At tumor removal", "setting": "[2]; Patient # 2.2 (VS)", "value": 121.1, "unit": "nM"}, {"measurement": "Concentration in plasma, Before surgery", "setting": "[2]; Patient # 2.2 (VS)", "value": 224.2, "unit": "nM"}, {"measurement": "Concentration in plasma, At tumor removal", "setting": "[2]; Patient # 2.4 (VS)", "value": 36.8, "unit": "nM"}, {"measurement": "Concentration in plasma, Before surgery", "setting": "[2]; Patient # 2.4 (VS)", "value": 61.8, "unit": "nM"}, {"measurement": "Concentration in plasma, At tumor removal", "setting": "[2]; Patient # 2.6 (VS)", "value": 3.4, "unit": "nM"}, {"measurement": "Concentration in plasma, Before surgery", "setting": "[2]; Patient # 2.6 (VS)", "value": 3.5, "unit": "nM"}, {"measurement": "Concentration in plasma, At tumor removal", "setting": "[2]; Patient # 2.7 (meningioma)", "value": 72.9, "unit": "nM"}, {"measurement": "Concentration in plasma, Before surgery", "setting": "[2]; Patient # 2.7 (meningioma)", "value": 99.1, "unit": "nM"}, {"measurement": "Plasma concentration of AR‐42", "setting": "[2]; first three patients with VS, before and at tumor removal", "value": "62 to 360", "unit": "nM"}, {"measurement": "Plasma level after anesthesia", "setting": "[2]; patient with meningioma", "value": 73, "unit": "nM"}, {"measurement": "Plasma level before anesthesia", "setting": "[2]; patient with meningioma", "value": 99, "unit": "nM"}, {"measurement": "p‐S6 in meningioma", "setting": "[3]; Patient 2.7, vs untreated meningioma", "value": "reduction in p‐S6"}, {"measurement": "p‐AKT in meningioma", "setting": "[3]; Patient 2.7, vs untreated meningioma tumors", "value": "not reduced"}, {"measurement": "Levels of p‐ERKs and p‐S6 in AR‐42‐treated VS", "setting": "[3]; vs untreated VS, 40 mg", "value": "substantially reduced in three of four"}, {"measurement": "p‐AKT levels in AR‐42‐treated VS tumors", "setting": "[3]; vs untreated VS, 40 mg", "value": "decreased p‐AKT levels in three of four"}, {"measurement": "IC50", "setting": "human VS cells; read-out: IC50, growth inhibition of human VS cells", "value": 500, "unit": "nM"}, {"measurement": "IC50", "setting": "human VS cells; read-out: IC50 for schwannomas, previous in vitro studies", "value": "~500", "unit": "nM"}, {"measurement": "Dose‐limiting toxicity", "setting": "[4]; Patient 1.7, 80 mg, after 10 days of treatment, or 5 doses", "value": "grade 4 psychiatric disorder"}, {"measurement": "Tolerability", "setting": "[4]; Pilot 1, 60 mg", "value": "generally well tolerated"}, {"measurement": "Arrhythmias or QT prolongations", "setting": "[4]; Pilot 1, 60‐80 mg", "value": "no reported arrhythmias or QT prolongations of any grade"}, {"measurement": "Apoptosis", "setting": "VS and meningioma cells", "value": "triggered apoptosis"}, {"measurement": "Cell cycle effect", "setting": "VS and meningioma cells", "value": "induced cell‐cycle arrest at G2/M"}, {"measurement": "p‐AKT levels", "setting": "VS and meningioma cells", "value": "decreased p‐AKT levels"}]}]}
